Measured values from ChEMBL document CHEMBL2062449, “Eco-friendly synthesis and biological evaluation of substituted pyrano[2,3-c]pyrazoles” (Bioorg Med Chem Lett, 2012).

What was measured:
MCF7 [1] = assay: Cytotoxicity against estrogen receptor-positive human MCF7 cells assessed as inhibition of cell proliferation at 1 ug/ml after 24 hrs by MTT assay; type: functional; conditions: MCF7, 24 h
How it was run: (§1)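 MTT assay on MCF-7 human breast cancer cells, Taxol as reference; percentage inhibition of cell proliferation read at graded concentrations from 0.1 to 50 μg/mL (typically five or six levels per compound); IC50 in μg/mL derived from the inhibition series.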

MCF7 [2] = assay: Cytotoxicity against estrogen receptor-positive human MCF7 cells assessed as inhibition of cell proliferation at 50 ug/ml after 24 hrs by MTT assay; type: functional; conditions: MCF7, 24 h; how it was run: as §1
MCF7 [3] = assay: Cytotoxicity against estrogen receptor-positive human MCF7 cells assessed as inhibition of cell proliferation at 5 ug/ml after 24 hrs by MTT assay; type: functional; conditions: MCF7, 24 h; how it was run: as §1
MCF7 [4] = assay: Cytotoxicity against estrogen receptor-positive human MCF7 cells assessed as inhibition of cell proliferation at 10 ug/ml after 24 hrs by MTT assay; type: functional; conditions: MCF7, 24 h; how it was run: as §1
Escherichia coli = assay: Antibacterial activity against Escherichia coli at […] after 24 hrs by agar diffusion method; type: functional
How it was run: (§2)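 Single-concentration antibacterial screen at 100 μg/50 μL per test against the standard bacterial strains.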

MCF7 [5] = assay: Cytotoxicity against estrogen receptor-positive human MCF7 cells assessed as inhibition of cell proliferation at 25 ug/ml after 24 hrs by MTT assay; type: functional; conditions: MCF7, 24 h; how it was run: as §1
MCF7 [6] = assay: Cytotoxicity against estrogen receptor-positive human MCF7 cells assessed as inhibition of cell proliferation after 24 hrs by MTT assay; type: functional, cell-based; how it was run: as §1
Bacillus subtilis = assay: Antibacterial activity against Bacillus subtilis at […] after 24 hrs by agar diffusion method; type: functional; how it was run: as §2
Pseudomonas aeruginosa = assay: Antibacterial activity against Pseudomonas aeruginosa at 100 ug/[…] after 24 hrs by agar diffusion method; type: functional; how it was run: as §2
Staphylococcus aureus = assay: Antibacterial activity against Staphylococcus aureus at […] after 24 hrs by agar diffusion method; type: functional; how it was run: as §2
Rattus norvegicus [7] = assay: Antiinflammatory activity in Wistar rat assessed as protection against carrageenan-induced paw edema at 100 mg/kg, po administered 1 hr before carrageenan challenge measured after 3 hrs; type: functional
Rattus norvegicus [8] = assay: Antiinflammatory activity in Wistar rat assessed as protection against carrageenan-induced paw edema at 100 mg/kg, po administered 1 hr before carrageenan challenge measured after 1 hr; type: functional
Rattus norvegicus [9] = assay: Antiinflammatory activity in Wistar rat assessed as protection against carrageenan-induced paw edema at 100 mg/kg, po administered 1 hr before carrageenan challenge measured after 2 hrs; type: functional
Rattus norvegicus [10] = assay: Antiinflammatory activity in Wistar rat assessed as protection against carrageenan-induced paw edema at 100 mg/kg, po administered 1 hr before carrageenan challenge measured after 4 hrs; type: functional
Rattus norvegicus [11] = assay: Antiinflammatory activity in Wistar rat assessed as protection against carrageenan-induced paw edema at 100 mg/kg, po administered 1 hr before carrageenan challenge measured after 30 mins; type: functional
[12] = Homo sapiens, MCF7, 24 h, read-out: IC50

Structure (SMILES) | inhibition at 1 µg/mL (MCF7 [1]) | inhibition at 50 µg/mL (MCF7 [2]) | inhibition at 5 µg/mL (MCF7 [3]) | inhibition at 10 µg/mL (MCF7 [4]) | inhibition zone (IZ) (Escherichia coli) | inhibition at 25 µg/mL (MCF7 [5]) | IC50 (MCF7 [6]; [12]) | inhibition zone (IZ) (Bacillus subtilis) | inhibition zone (IZ) (Pseudomonas aeruginosa) | inhibition zone (IZ) (Staphylococcus aureus) | Activity (Rattus norvegicus [7]) | Activity (Rattus norvegicus [8]) | Activity (Rattus norvegicus [9]) | Activity (Rattus norvegicus [10]) | Activity (Rattus norvegicus [11]) | IC50 (MCF7 [6]; mcf7)
Cc1nn(-c2ccccc2)c2c1C(c1ccc([N+](=O)[O-])cc1)C(C#N)=C(N)O2 (centres undefined) | 2.04% | 96.4% | 12.5% | 30.8% | 15 mm | 85.5% | 15.1 µg/mL | 7 mm | 8 mm | 8 mm |  |  |  |  |  | 
Cc1nn(-c2ccccc2)c2c1C(c1ccccc1)C(C#N)=C(N)O2 (centres undefined) | 1.67% | 84.1% | 22.4% | 26.9% | 14 mm | 55.5% | 25.8 µg/mL | 8 mm | 9 mm | 6 mm | 53.7% | 27.7% | 42.4% | 48.3% | 11.7% | 
Cc1ccc(C2C(C#N)=C(N)Oc3[nH]nc(C)c32)cc1 (centres undefined) |  |  |  |  |  |  |  | 10 mm | 15 mm | 10 mm |  |  |  |  |  | 
COc1ccc(C2C(C#N)=C(N)Oc3c2c(C)nn3-c2ccccc2)cc1 (centres undefined) | 0.76% | 30% | 4.19% | 8.99% | 10 mm | 11.6% |  | 4 mm | 6 mm | 5 mm | 52.6% | 25% | 39.7% | 45% | 11.7% | 
Cc1[nH]nc2c1C(c1ccc(O)cc1)C(C#N)=C(N)O2 (centres undefined) |  |  |  |  | 15 mm |  |  |  | 15 mm | 13 mm |  |  |  |  |  | 
Cc1[nH]nc2c1C(c1cccnc1)C(C#N)=C(N)O2 (centres undefined) | 0.41% | 75% | 10.1% | 16.3% |  | 25.2% | 35.4 µg/mL |  |  |  |  |  |  |  |  | 
Cc1[nH]nc2c1C1(C(=O)Nc3ccccc31)C(C#N)=C(N)O2 (centres undefined) | -1.26% | -4.93% | -3.16% | 0.51% | 12 mm | -5.9% |  | 11 mm | 10 mm | 13 mm | 69.8% | 36.1% | 54.7% | 51.6% | 23.5% | 
Cc1[nH]nc2c1C1(C(C#N)=C(N)O2)c2ccccc2-c2ccccc21 |  |  |  |  | 10 mm |  |  | 10 mm | 17 mm | 10 mm |  |  |  |  |  | 
Cc1[nH]nc2c1C(c1ccc(C3C(C#N)=C(N)Oc4n[nH]c(C)c43)cc1)C(C#N)=C(N)O2 (centres undefined) | 11.4% | 26.7% | 23.4% | 24.4% |  | 24.8% |  |  |  |  |  |  |  |  |  | 
Cc1nn(-c2ccccc2)c2c1C1(C(C#N)=C(N)O2)c2ccccc2-c2ccccc21 |  |  |  |  | 13 mm |  |  | 11 mm | 16 mm | 12 mm | 65.5% | 30.5% | 45.2% | 56.6% | 23.5% | 
CC(C)Cc1ccc(C(C)C(=O)O)cc1 (centres undefined) [IBUPROFEN] |  |  |  |  |  |  |  |  |  |  | 72.3% | 41.6% | 52.7% | 64.4% | 38% | 
CC(=O)O[C@H]1C(=O)[C@@]2(C)[C@H]([C@H](OC(=O)c3ccccc3)[C@]3(O)C[C@H](OC(=O)[C@H](O)[C@@H](NC(=O)c4ccccc4)c4ccccc4)C(C)=C1C3(C)C)[C@]1(OC(C)=O)CO[C@@H]1C[C@@H]2O [PACLITAXEL] |  |  |  |  |  |  |  |  |  |  |  |  |  |  |  | 0.015 µM
